High-throughput results from PubChem.
HCT116 PTEN-null: suppresses growth of cells with PTEN deletion | HCT116 PTEN-null viability, CellTiter-Glo, 60 h; stronger effect = lower value | actives 1.2% (n = 140,000) | viability, % at 10 µM;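 active means viability at or below a set limit, 4 SD under the median of all tested compounds, cut at about 3.7% in these data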;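 further: PTEN knockout HCT116 line with beta catenin targeted HCT116 as companion control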
Lmaj promast: Leishmania major promastigote growth inhibition; Leishmania major promastigotes, resazurin fluorescence viability; inhibition, % at 10 µM; actives 9% (n = 200,000); AID 1063; in the data active means inhibition above about 50%;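 further: promastigotes grown with compound for 44 hours at 28 °C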
TNAP inh noacc: blocks human TNAP activity with no phosphate acceptor present. P05186. purified TNAP, CDP-star luminescence, 30 min. inhibition, % at 20 µM. actives 0.26% (n = 200,000);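 active means tissue-nonspecific alkaline phosphatase inhibition above about 50% at 20 µM in the single-dose screen, limit read from the data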;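 further: 0% = DMSO negative control and 100% = EDTA positive control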
Target sequence (P05186 whole entry, looked up): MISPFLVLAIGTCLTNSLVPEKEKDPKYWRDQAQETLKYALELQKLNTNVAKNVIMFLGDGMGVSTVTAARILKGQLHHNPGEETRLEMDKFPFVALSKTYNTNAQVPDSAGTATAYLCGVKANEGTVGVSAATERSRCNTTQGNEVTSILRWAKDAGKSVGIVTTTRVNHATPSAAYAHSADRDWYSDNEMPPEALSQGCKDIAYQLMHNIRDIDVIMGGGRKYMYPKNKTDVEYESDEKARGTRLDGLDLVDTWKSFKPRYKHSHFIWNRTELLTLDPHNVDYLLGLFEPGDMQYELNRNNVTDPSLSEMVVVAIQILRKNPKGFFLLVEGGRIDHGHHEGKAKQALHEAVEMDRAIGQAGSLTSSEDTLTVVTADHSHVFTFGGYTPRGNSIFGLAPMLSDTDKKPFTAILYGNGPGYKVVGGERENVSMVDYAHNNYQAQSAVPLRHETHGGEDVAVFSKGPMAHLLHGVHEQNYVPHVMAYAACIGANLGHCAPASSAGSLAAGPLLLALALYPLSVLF
HCT116 bCat-KO: beta-catenin-lacking colon tumor cell growth suppression; HCT116 beta-catenin knockout viability, CellTiter-Glo, 60 h; stronger effect = lower value; viability, % at 10 µM; actives 1.5% (n = 140,000); AID 818;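 active means viability at or under a set limit, the compound median less 4 SD, cut at about 6% in these data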;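 further: 0% = Hyamine 1622 control at 20 µM and 100% = untreated cell control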
TNAP inh hiacc: TNAP (human) inhibition, high acceptor | purified TNAP, CDP-star luminescence, 1 M DEA | inhibition, % at 20 µM | actives 0.03% (n = 200,000);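 active means over 50% inhibition of tissue-nonspecific alkaline phosphatase at 20 µM in the single-dose screen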;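 further: plate controls were DMSO wells for no effect and EDTA-quenched wells as full inhibition for full effect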
TNAP act hi DEA: TNAP (human) activation, high acceptor. P05186. purified TNAP, CDP-star luminescence, 1 M DEA, 30 min; stronger effect = higher value; 0 = EDTA background, 1 = DMSO-only activity. activation factor at 20 µM. 200,000 tested, under 10 active. AID 1136;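 active means activation factor at least 2 at 20 µM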
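Control set: EDTA negative control, DMSO positive control / Assay system: human TNAP / Quantity: TNAP 1/800 final / Evaluation: TNAP activation factor scaled between EDTA and DMSO control wells / Measured by: luminescent substrate turnover signal / Compound dosing: one dose, 20 µM / Times: 30 min enzyme reaction at room temperature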
* hit, by the source's call; . = no result given. The list is not random: actives were taken first. Their share in the collection is about 9.6%.

SMILES | HCT116 PTEN-null | Lmaj promast | TNAP inh noacc | HCT116 bCat-KO | TNAP inh hiacc | TNAP act hi DEA
CC(=O)Nc1ccc(C(O)(C(F)(F)F)C(F)(F)F)cc1 | . | -5 | -15 | . | -5 | 1
COC(=O)c1ccccc1N(C)S(=O)(=O)c1cc2c(cc1C)OCC(=O)N2 | . | -4 | 0 | . | 2 | 1
CCOc1ccccc1N1CCN(S(=O)(=O)c2cccs2)CC1 | 61 | 13 | -8 | 67 | -3 | 1
CCOC(=O)c1ccccc1NS(=O)(=O)c1ccccc1 | 73 | 2 | -15 | 81 | -5 | 1.1
C=CCn1c(-c2cccnc2Cl)nc2ccccc21 | . | -2 | -9 | . | -6 | 1.1
Cn1cc(CN2CCCC(CO)(Cc3ccccc3)C2)cn1 (stereo unspecified) | . | 77* | -5 | . | -3 | 1
O=C(Nc1ccc(C(F)(F)F)cc1)c1cnc(N2CCN(c3ccccn3)CC2)c2ccccc12 | . | -1 | -8 | . | 0 | 1
O=C(O)CCN1CCOCC1 | 104 | -1 | 10 | 87 | 1 | 1
O=C(OCn1ncc(Cl)c(Cl)c1=O)c1ccccc1Cl | 7 | 101* | -10 | 3.9* | -5 | 1
Cc1cccn2c(=O)c(/C=C(\C#N)C(N)=O)c(N3CCN(Cc4ccc5c(c4)OCO5)CC3)nc12 | 82 | 65* | -1 | 92 | 8 | 0.9
Cc1nnc2sc(SCC(=O)Nc3nccs3)nn2c1=O | 100 | 92* | -28 | 95 | 1 | 1
O=C(NCCc1ccccc1)C(=O)c1c(-c2ccccc2)[nH]c2ccccc12 | 69 | 18 | -2 | 77 | -1 | 1
CCNc1nc(Oc2c(Cl)cccc2Cl)cc(C(F)(F)F)n1 | 76 | 77* | -7 | 85 | -1 | 1
CNCCC1Sc2ccccc2Oc2ccccc21 (stereo unspecified) | . | 95* | -6 | . | -1 | 1
C/C(=N\NC(=O)c1cccc(Cl)c1)C1C(=O)c2ccccc2C1=O | 61 | 97* | 5 | 72 | 7 | 0.9
Cc1c(C(=O)OCC(=O)Nc2c(C)n(C)n(-c3ccccc3)c2=O)oc2ccccc12 | . | -5 | -9 | . | -4 | 1
CCOC(=O)C1(CCOc2ccccc2)CCN(Cc2ccc3c(c2)OCCO3)CC1 | . | 86* | -6 | . | -6 | 1.1
COc1ccc(CN2CCC(N(CCc3ccccc3)Cc3ccccc3)CC2)c(OC)c1 | . | 94* | -9 | . | -4 | 1
Cc1ccc(C(=O)Nc2ccc3c4c(cccc24)CC3)cc1[N+](=O)[O-] | 94 | 60* | -5 | 93 | 3 | 1
C[C@@H](C(=O)N1CCNCC1)n1cc(CCCN=C(N)N)nn1 | . | 0 | -1 | . | -1 | 1
CN(C)/C=C/c1oc2ccc(O)cc2c1[N+](=O)[O-] | . | -3 | 48 | . | 52* | 0.5
CCN(CC)C(=O)CSc1nc(OC)cc(=O)[nH]1 | 112 | -2 | -18 | 103 | -2 | 1
Cn1cc(/C=N/Nc2ccccc2)c2ccccc21 | . | 63* | -2 | . | 1 | 1
COc1ccc(-c2c[n+]3c(n2-c2ccccc2)CCCCC3)cc1 | 43 | 99* | -4 | 31 | -2 | 1
CCCCNC(=S)N=Nc1c(O)n(Cc2ccccc2)c2ccccc12 | 51 | 9 | 6 | 53 | 8 | 0.9
SMILES | HCT116 PTEN-null | Lmaj promast | TNAP inh noacc | HCT116 bCat-KO | TNAP inh hiacc | TNAP act hi DEA
Cn1c(/C(C#N)=C/c2ccncc2)nc2ccccc21 | . | 28 | -8 | . | -8 | 1.1
c1ccc(-n2ncc3c2ncn2nnnc32)cc1 | 94 | -3 | 2 | 92 | -5 | 1
CCCNC(=O)Cn1nc([N+](=O)[O-])c([N+](=O)[O-])c1C | 86 | 24 | -35 | 83 | 1 | 1
Cc1ccc(NC(=S)N2CCN(CCN3C(=O)c4cccc5cccc(c45)C3=O)CC2)cc1 | 49 | 100* | -7 | 47 | -3 | 1
Cc1cc(C)nc(/N=C(\N)Nc2ccc(-c3ccccc3)cc2)n1 | . | 98* | -93 | . | -5 | 1.1
CN1/C(=C\P(=O)(N(C)C)N(C)C)C(C)(C)c2ccccc21 | 66 | 99* | -4 | 37 | -9 | 1.1
O=C(N/N=C/c1cccc([N+](=O)[O-])c1)c1cccc(Br)c1 | . | 1 | -20 | . | -8 | 1.1
COc1ccc(C(CNC(=O)c2ccccc2C)N2CCCC2)cc1 (stereo unspecified) | 86 | 8 | -21 | 86 | -3 | 1
Cc1nn(C)cc1/C=N/NC(=O)Cn1nccc1C | 98 | -4 | -15 | 90 | 0 | 1
CCn1c(C)c(C)c2cc(C(=O)Nc3cccc(Cl)c3)ccc21 | 64 | 62* | -12 | 83 | -6 | 1.1
COc1ccc(NCc2ccc([N+](=O)[O-])s2)c(OC)c1 | 21 | 98* | -1 | 29 | 4 | 1
CC(C)(C)C(=O)Cn1ncc(Cl)c(Cl)c1=O | . | 34 | -6 | . | -2 | 1
CCN1C(=O)/C(=C/c2nc3ccccc3c(=O)[nH]2)c2ccccc21 | 54 | 99* | 7 | 47 | 1 | 1
Cc1ccc(C(=O)Nc2cccc(C(=O)NCc3ccccc3)c2)o1 | 96 | 92* | -17 | 111 | -7 | 1.1
CC(NC(=O)c1ccccc1)c1ccc(F)cc1 (stereo unspecified) | 97 | 4 | 0 | 85 | -2 | 1
CC(C)(C)c1ccc(OCC(=O)NNC(=O)c2cccnc2)cc1 | . | -2 | -23 | . | -3 | 1
COc1cccc(/C(C)=N/NC(=O)Cc2c(C)[nH][nH]c2=O)c1 | . | -5 | -6 | . | 2 | 1
COc1ccc(NC(=O)COC(=O)CCCN2C(=O)c3ccccc3C2=O)cc1Cl | 99 | -3 | -8 | 85 | -6 | 1.1
Cc1ccc(-c2ccc(/C=N/n3cnnc3)o2)cc1Cl | 90 | 71* | -10 | 77 | -4 | 1
CN(CC(=O)Nc1nc2ccccc2s1)S(=O)(=O)c1ccc(Br)cc1 | 62 | 16 | 2 | 83 | -5 | 1.1
Cc1nn(CC(=O)OCC(=O)NC(C)c2ccccc2)c(C)c1[N+](=O)[O-] (stereo unspecified) | . | -4 | -7 | . | -4 | 1
OC(COCc1ccc(Cl)cc1)CN1CCc2ccccc2C1 (stereo unspecified) | 102 | 73* | -18 | 97 | -4 | 1
